Read-outs that look alike come from different tables or passages of the source.
What was measured:
B16-F1 cells = test: SRB antiproliferative assay, B16-F1 melanoma cells; assay type: cell-based, mouse; details: read-out: IC50 ± SEM B16-F1, 48 h, diastereomeric mixtures
Summary of the method: (§1)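 Melanoma lines (human A375, WM-164; mouse B16-F1) and human dermal fibroblasts were grown in DMEM with 5% FBS, 1% antibiotic/antimycotic and bovine insulin (5 μg/mL) at 37 °C, 5% CO2. Diastereomeric mixtures were applied over a wide concentration range for 48 h. Cells were then TCA-fixed (10%), washed, air-dried overnight and SRB-stained, with absorbance read at 560 nm. IC50 (50% growth inhibition versus untreated) was obtained by nonlinear regression.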

A375 cells [1] = test: SRB antiproliferative assay, A375 melanoma cells; assay type: cell-based, human; details: read-out: IC50 ± SEM A375
Summary of the method: as §1

WM-164 cells = test: SRB antiproliferative assay, WM-164 melanoma cells; assay type: cell-based, human; details: read-out: IC50 ± SEM WM-164
Summary of the method: as §1

[2] = test system: Human dermal fibroblast cells; test: SRB assay, fibroblast control cells; assay type: cell-based; details: read-out: IC50 ± SEM Fibroblast, 48 h, control cell line for melanoma
Summary of the method: as §1

[3] = test system: three melanoma cell lines (B16-F1, A375, WM-164); test: SRB assay, average over melanoma cell lines and selectivity vs fibroblast; assay type: cell-based, human, mouse; details: for Antiproliferative activity on melanoma cell lines, in words: reference compounds, in vitro; for Ratio = (IC50 of fibroblast cell)/(the average IC50 of melanoma cell lines): selectivity, fold
A375 melanoma tumors = test: A375 melanoma xenograft in athymic nude mice; assay type: in vivo
[4] = test system: four prostate cancer cell lines (DU 145, PC-3, LNCaP, PPC-1); test: SRB assay, average over prostate cancer cell lines and selectivity vs RH7777; assay type: cell-based, human; details: for Ratio = (IC50 of RH7777 cell)/(average IC50 of prostate cell lines): selectivity, fold
Summary of the method: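 The control line was LPL receptor-negative RH7777 in DMEM/10% FBS. The prostate IC50s were averaged. Selectivity = IC50 in RH7777 divided by the average tumor-cell IC50.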

[5] = test system: NCI-60 human tumor cell lines; test: NCI-60 human tumor cell line anticancer drug screen; assay type: cell-based
DU 145 cells = test: SRB antiproliferative assay, DU 145 prostate cancer cells; assay type: cell-based, human; details: read-out: IC50 ± SEM DU 145
Summary of the method: (§2)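 Prostate cancer cells were grown in RPMI1640 with 10% FBS at 37 °C, 5% CO2. Cells were fixed with 10% TCA and stained with 0.4% SRB, and absorbance was read at 540 nm. IC50 came from nonlinear regression of % survival versus concentration.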

PC-3 cells = test: SRB antiproliferative assay, PC-3 prostate cancer cells; assay type: cell-based, human; details: read-out: IC50 ± SEM PC-3; SRB, 96 h, Table 2
LNCaP cells [6] = test: SRB antiproliferative assay, LNCaP prostate cancer cells; assay type: cell-based, human; details: read-out: IC50 ± SEM LNCaP, 96 h
Summary of the method: as §2

PPC-1 cells = test: SRB antiproliferative assay, PPC-1 prostate cancer cells; assay type: cell-based, human; details: read-out: IC50 ± SEM PPC-1
Summary of the method: as §2

LPA1 = LPA1 (Homo sapiens, UniProt Q92633); test: FLIPR intracellular calcium mobilization assay, LPA1-transfected Chem-1 cells; assay type: cell-based; details: top concentration 10 μM; 15% activation of oleoyl-LPA Emax = agonist
Sequence of LPA1 (Q92633 whole entry, species assumed): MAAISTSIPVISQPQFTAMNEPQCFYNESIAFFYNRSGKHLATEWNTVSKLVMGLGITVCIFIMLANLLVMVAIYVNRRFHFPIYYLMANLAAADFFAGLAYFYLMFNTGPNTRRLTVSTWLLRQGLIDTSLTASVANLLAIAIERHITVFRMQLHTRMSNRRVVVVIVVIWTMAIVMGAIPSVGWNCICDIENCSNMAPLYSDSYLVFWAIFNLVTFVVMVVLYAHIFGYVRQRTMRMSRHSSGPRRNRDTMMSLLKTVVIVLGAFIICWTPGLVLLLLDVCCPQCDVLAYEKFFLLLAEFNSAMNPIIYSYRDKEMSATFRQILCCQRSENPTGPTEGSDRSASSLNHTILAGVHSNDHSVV

LPA3 = biological target: T1, LPA3 (Homo sapiens, UniProt Q9UBY5); test: FLIPR intracellular calcium mobilization assay, LPA3-transfected Chem-1 cells; assay type: cell-based; details: top concentration 10 μM; 15% activation of oleoyl-LPA Emax = agonist
T1 sequence (Q9UBY5 1-353): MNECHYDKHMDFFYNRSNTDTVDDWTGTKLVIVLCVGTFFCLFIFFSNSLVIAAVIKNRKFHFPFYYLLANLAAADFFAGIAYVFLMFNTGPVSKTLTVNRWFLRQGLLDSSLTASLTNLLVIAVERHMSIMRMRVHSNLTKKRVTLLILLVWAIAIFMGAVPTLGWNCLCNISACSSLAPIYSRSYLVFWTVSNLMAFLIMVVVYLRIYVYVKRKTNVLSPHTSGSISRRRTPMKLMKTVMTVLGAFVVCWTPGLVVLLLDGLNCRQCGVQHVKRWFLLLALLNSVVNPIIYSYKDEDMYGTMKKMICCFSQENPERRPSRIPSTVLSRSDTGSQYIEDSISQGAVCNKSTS

LPA5 = LPA5 (Homo sapiens, UniProt Q9H1C0); test: FLIPR intracellular calcium mobilization assay, LPA5-transfected Chem-1 cells; assay type: cell-based; details: top concentration 10 μM; 15% activation of oleoyl-LPA Emax = agonist
Sequence of LPA5 (Q9H1C0 whole entry, species assumed): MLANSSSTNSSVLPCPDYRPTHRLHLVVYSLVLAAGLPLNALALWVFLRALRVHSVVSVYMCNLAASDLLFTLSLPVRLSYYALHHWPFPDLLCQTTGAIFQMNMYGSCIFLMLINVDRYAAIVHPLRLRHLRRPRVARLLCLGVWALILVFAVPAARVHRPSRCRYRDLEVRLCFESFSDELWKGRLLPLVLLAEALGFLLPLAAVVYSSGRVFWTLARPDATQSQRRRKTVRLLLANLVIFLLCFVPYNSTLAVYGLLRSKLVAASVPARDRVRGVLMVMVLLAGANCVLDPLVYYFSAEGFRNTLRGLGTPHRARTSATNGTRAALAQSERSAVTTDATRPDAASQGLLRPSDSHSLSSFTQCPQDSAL

A375 cells [7] = test: Flow cytometric cell cycle analysis, A375; assay type: cell-based, human; details: A375, tested 1, 5, 10, 20 μM, 48 h
LNCaP cells [8] = test: Flow cytometric cell cycle analysis, LNCaP; assay type: cell-based, human; details: tested 1, 5, 10, 20 μM, 48 h
A375 cells [9] = test: Melanoma colony-formation assay; assay type: cell-based, human; details: 14 days
Summary of the method: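 A375 cells were plated at colony-forming density (2000 per well) in DMEM with FBS and antibiotic-antimycotic at 37 °C, 5% CO2. Test compound was added at 2, […], with matching DMSO dilution as vehicle control. After 14 days' growth, colonies were stained with 0.1% […] for 30 min, rinsed and counted with an automated colony counter.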

[10] = SRB, 48 h, diastereomeric mixtures
[11] = Fibroblast, read-out: Aver. (average IC50 of three melanoma cells IC50s)
[12] = Homo sapiens, RH7777, read-out: Aver. (average IC50 of four prostate cells IC50s)
[13] = read-out: GI50 range, all nine types of cancer cells
[14] = read-out: Aver. (average IC50 of three melanoma cells IC50s), B16-F1, A375, WM-164
[15] = read-out: Aver. (average IC50 of four prostate cells IC50s), DU 145, PC-3, LNCaP, PPC-1

## [NH2][Pt]([NH2])([Cl])[Cl] [CDDP, cisplatin, reference compound]
B16-F1 cells
  IC50: > 100 µM
A375 cells [1]; [10]
  IC50: > 100 µM
WM-164 cells; [10]
  IC50: > 100 µM
[2]
  IC50: > 100 µM
[3]
  Antiproliferative activity on melanoma cell lines, in words: resistant

## CN(C)/N=N/c1[nH]cnc1C(N)=O [DTIC, dacarbazine]
[3]
  Antiproliferative activity on melanoma cell lines, in words: inactive
A375 melanoma tumors; 60 mg/kg i.p. once daily, end of treatment, nude mice
  tumor growth inhibition: 42%
A375 melanoma tumors; mouse, in vivo
  body weight change during the experiment: no significant body weight loss

## CCCCCCCCCCCCCCCCCCNC(=O)[C@@H]1CSC(c2ccccc2)N1 (mixture of isomers) [Compound 1a, (2RS,4R)-2-Phenyl-thiazolidine-4-carboxylic acid octadecylamide]
[3]; [11]
  IC50: 11.6 µM
[4]; [12]
  IC50: 6.9 µM
[5]; [13]
  GI50: 0.12 to 10.9 µM

## CNC(=O)c1cc(Oc2ccc(NC(=O)Nc3ccc(Cl)c(C(F)(F)F)c3)cc2)ccn1 [Sorafenib, reference compound]
A375 cells [1]; Homo sapiens, A-375, 48 h
  IC50: 5.4 ± 0.5 µM

## (2RS,4R)-2-(4-Acetylamino-phenyl)-thiazolidine-4-carboxylic acid-(9H-fluoren-2-yl)-amide [Compound 3id]
B16-F1 cells
  IC50: 3.9 ± 0.3 µM
A375 cells [1]; [10]
  IC50: 2.1 ± 0.1 µM
WM-164 cells; [10]
  IC50: 1.7 ± 0.1 µM
[2]
  IC50: 28.9 ± 1 µM
[3]; [14]
  IC50: 2.6 µM
[3]
  Ratio = (IC50 of fibroblast cell)/(the average IC50 of melanoma cell lines): 11.3
DU 145 cells; SRB, 96 h, Table 2
  IC50: 1.9 ± 0.3 µM
PC-3 cells
  IC50: 2.1 ± 0.1 µM
LNCaP cells [6]; SRB, Table 2
  IC50: 3.5 ± 0.7 µM
PPC-1 cells; SRB, 96 h, Table 2
  IC50: 1.6 ± 0.1 µM
[4]; [15]
  IC50: 2.3 µM
[4]
  Ratio = (IC50 of RH7777 cell)/(average IC50 of prostate cell lines): 2.4

## CCCCCCCCCCCCCCCCNC(=O)[C@@H]1CSC(c2ccccc2NC(C)=O)N1 (mixture of isomers) [Compound 3ga, (2RS,4R)-2-(2-Acetylamino-phenyl)-thiazolidine-4-carboxylic acid hexadecylamide]
[3]; [11]
  IC50: 7.1 µM
[4]; [12]
  IC50: 3 µM

## (2RS,4R)-3-Acetyl-2-(4-acetylamino-phenyl)-thiazolidine-4-carboxylic acid hexadecylamide [Compound 4]
B16-F1 cells
  IC50: 15 ± 0.8 µM
A375 cells [1]; [10]
  IC50: 12.6 ± 0.5 µM
WM-164 cells; [10]
  IC50: 20.4 ± 0.8 µM
[2]
  IC50: 57.7 ± 1.3 µM
[3]; [14]
  IC50: 16 µM
[3]
  Ratio = (IC50 of fibroblast cell)/(the average IC50 of melanoma cell lines): 3.6
DU 145 cells; SRB, 96 h, Table 2
  IC50: 14.9 ± 2.2 µM
PC-3 cells
  IC50: 9 ± 1.3 µM
LNCaP cells [6]; SRB, Table 2
  IC50: 10.6 ± 0.6 µM
PPC-1 cells; SRB, 96 h, Table 2
  IC50: 6.8 ± 0.8 µM
[4]; [15]
  IC50: 10.3 µM
[4]
  Ratio = (IC50 of RH7777 cell)/(average IC50 of prostate cell lines): 1.3

## Cc1noc(-c2ccc(CSCCC(=O)O)cc2)c1NC(=O)OC(C)c1ccccc1Cl (centres unmarked) [Ki16425, reference compound]
LPA1
  agonist activity on LPA1, in words: did not show agonist effect
LPA3
  agonist activity on LPA3, in words: did not show agonist effect
LPA5
  agonist activity on LPA5, in words: did not show agonist effect

## CCCCCCCCCCCCCCCCNC(=O)[C@@H]1CSC(c2ccc(NC(C)=O)cc2)N1 (mixture of isomers) [Compound 1b, (2RS,4R)-2-(4-Acetylamino-phenyl)-thiazolidine-4-carboxylic acid hexadecylamide]
[3]; [11]
  IC50: 1.8 µM
[3]; Fibroblast, read-out: IC50 range over melanoma cell lines
  IC50: 0.7 to 2.1 µM
DU 145 cells; Homo sapiens, DU-145, 96 h
  IC50: 1.7 ± 0.1 µM
LNCaP cells [6]; Homo sapiens, LNCaP
  IC50: 1 ± 0.1 µM
PPC-1 cells; Homo sapiens, PPC-1, 96 h
  IC50: 0.4 ± 0.1 µM
[5]; read-out: GI50 melanoma
  GI50: 0.13 to 1.48 µM
[5]; read-out: GI50 prostate cancer
  GI50: 0.17 to 0.27 µM
[5]; [13]
  GI50: 0.12 to 10.9 µM
A375 cells [7]
  concentration at which accumulation of cells in sub-G1 phase became apparent: 5 µM
LNCaP cells [8]
  concentration at which accumulation of cells in sub-G1 phase became apparent: 5 µM
A375 cells [9]; 2 μM
  inhibition of A375 colony formation: effectively inhibit
A375 cells [9]; 100 μM
  inhibition of A375 colony formation: completely inhibited
A375 melanoma tumors; nude mice, treatment groups
  body weight change during the experiment: no significant body weight loss

## CCCCCCCCC/C=C/CCCCCCCNC(=O)[C@@H]1CSC(c2ccccc2)N1 (mixture of isomers) [Compound 3jc, (2RS,4R)-2-Phenyl-thiazolidine-4-carboxylic acid (E)-octadec-8-enylamide]
WM-164 cells; Homo sapiens, WM164, 48 h
  IC50: 2.4 ± 0.2 µM
[3]; [11]
  IC50: 5.9 µM

## (2RS,4R)-2-(4-Acetylamino-phenyl)-thiazolidine-4-carboxylic acid (1-methyl-octadecyl)-amide [Compound 3ia]
B16-F1 cells
  IC50: 18.9 ± 1.3 µM
A375 cells [1]; [10]
  IC50: 20.6 ± 2.1 µM
WM-164 cells; [10]
  IC50: 10.7 ± 0.9 µM
[2]
  IC50: > 100 µM
[3]; from average IC50
  fold decrease in potency compared with 1b, melanoma cells: 9.3 fold
[3]; [14]
  IC50: 16.7 µM
DU 145 cells; SRB, 96 h, Table 2
  IC50: 3.9 ± 0.4 µM
PC-3 cells
  IC50: 3.7 ± 0.2 µM
LNCaP cells [6]; SRB, Table 2
  IC50: 1.8 ± 0.1 µM
PPC-1 cells; SRB, 96 h, Table 2
  IC50: 0.8 ± 0.1 µM
[4]; from average IC50
  fold decrease in potency compared with 1b, prostate cancer cells: 2.4 fold
[4]; [15]
  IC50: 2.6 µM
[4]
  Ratio = (IC50 of RH7777 cell)/(average IC50 of prostate cell lines): 3.6

## CC(=O)Nc1ccc(C2N[C@H](C(=O)Nc3ccc4cc5ccccc5cc4c3)CS2)cc1 (some centres unmarked) [Compound 3ie]
[3]; [11]
  IC50: 3.4 µM
[4]; [12]
  IC50: 1 µM

— publication PMC6675461 (Bioorganic & medicinal chemistry, 2009)
